Assay results collected from several papers.
Protocols differ between the studies behind these lines.
ATAD2 bromodomain: ATPase family AAA domain-containing protein 2, bromodomain (ATAD2, Homo sapiens, UniProt Q6PL18)
KDR: Vascular endothelial growth factor receptor 2 (KDR, Homo sapiens, UniProt P35968)
PADI1: Protein-arginine deiminase type-1 (PADI1, Homo sapiens, UniProt Q9ULC6)
CDK16: Cyclin-dependent kinase 16 (CDK16, Homo sapiens, UniProt Q00536)

| SMILES | target | assay | test system | setting | quantity | value |
| --- | --- | --- | --- | --- | --- | --- |
| CCc1cccc2c3c([nH]c12)C(CC)(CC(=O)O)OCC3 (stereo not shown) | Glycogen synthase kinase-3 beta (GSK3B, Homo sapiens, UniProt P49841) | enzyme activity, inhibitor, ADP detection | – | 100 µM | inhibition | 40.8% |
| Cc1cnc(Nc2ccc(OCCN3CCCC3)cc2)nc1Nc1cccc(S(=O)(=O)NC(C)(C)C)c1 | ATAD2 bromodomain | thermal stability, DSF | – | 10 µM | ΔTm | -0.25 °C |
| COc1ccc(NC(=O)c2c(Nc3ccccc3)sc(C#N)c2NC(=O)CNc2ccc([N+](=O)[O-])cc2)cc1 | KDR | enzyme activity, inhibitor | – | 1 µM | remaining activity | 79.1% |
| NC(=O)[C@H](CCCN=C(N)N)NC(=O)c1ccccc1 | PADI1 | enzyme activity, substrate | – | – | Km | 160 µM |
| C[S+]([O-])c1ccc(-c2nc(-c3ccncc3)c(-c3ccc(F)cc3)[nH]2)cc1 (stereo not shown) | ATAD2 bromodomain | thermal stability, DSF | – | 10 µM | ΔTm | -1.47 °C |
| N=C(CF)NCCC[C@H](NC(=O)c1ccccc1)c1nn[nH]n1 | PADI1 | enzyme activity, inhibitor | – | – | kinact/KI | 5.75 M⁻¹ s⁻¹ |
| Cc1ccc(C(=O)Nc2ccc(CN3CCN(C)CC3)c(C(F)(F)F)c2)cc1C#Cc1cnc2cccnn12 | 1-phosphatidylinositol 3-phosphate 5-kinase (PIKFYVE, Homo sapiens, UniProt Q9Y2I7) | cell-free assay | – | 23.5 nM | remaining signal | 100% |
| CC(C)(C)n1nnc([C@H](CCCNC(=N)CF)NC(=O)c2ccccc2C(=O)O)n1 | PADI1 | enzyme activity, inhibitor | – | – | kinact/KI | 1670 M⁻¹ s⁻¹ |
| COc1ccc(C=NNC(=O)c2sc(Nc3ccccc3)c(C(=O)Nc3ccc(OC)cc3)c2NC(C)=O)cc1 | KDR | enzyme activity, inhibitor | – | 10 µM | remaining activity | 48.6% |
| Cc1cc2c(cc1N1C(=O)c3cccc4c(Cl)ccc(c34)C1=O)n(C)c(=O)n2C | ATAD2 bromodomain | thermal stability, DSF | – | 10 µM | ΔTm | 0 °C |
| CCC1(CC)NC(=O)c2c(c3ccc(Cl)c(Cl)c3n2C)C1C#N (stereo not shown) | CDK16 | thermal stability, DSF | – | 10 µM | ΔTm | 0.3 °C |
| CC(C)(C)n1nnc([C@H](CCCNC(=N)CCl)NC(=O)c2ccc(-c3ccccc3)cc2)n1 | PADI1 | enzyme activity, inhibitor | – | – | kinact/KI | 46.2 M⁻¹ s⁻¹ |
| NCCCC[C@H](NC(=O)[C@@H]1CCCN1C(=O)[C@@H]1CSSC[C@H](NC(=O)CNC(=O)CNC(=O)CN)C(=O)N[C@@H](Cc2ccc(O)cc2)C(=O)N[C@@H](Cc2ccccc2)C(=O)N[C@@H](CCC(N)=O)C(=O)N[C@@H](CC(N)=O)C(=O)N1)C(=O)NCC(N)=O | Vasopressin V1a receptor (AVPR1A, Homo sapiens, UniProt P37288) | calcium signal, agonist | CHO-S | – | Emax | 41% |
| O=C(O)c1ccc2c(c1)nc(NCCc1cccc(Cl)c1)c1ncncc12 | Dual specificity tyrosine-phosphorylation-regulated kinase 2 (DYRK2, Homo sapiens, UniProt Q92630) | enzyme activity, inhibitor, radiometric | – | 1 µM | remaining activity | 76% |
| COc1ccc(NC(=O)c2c(Nc3ccccc3)sc(C(=O)NN=Cc3ccc(Cl)cc3)c2NC(C)=O)cc1 | KDR | enzyme activity, inhibitor | – | 1 µM | remaining activity | 83.7% |
| CN(C)C1CCN(CC#Cc2nn(C3CCCC3)c3nc(NCc4ccccc4)ncc23)C1 (stereo not shown) | Dual specificity mitogen-activated protein kinase kinase 1 (MAP2K1, Homo sapiens, UniProt Q02750) | enzyme activity, inhibitor, FRET | – | 1 µM | inhibition | 9% |
| COc1ccc(NC(=O)c2c(Nc3ccccc3)sc(C#N)c2NC(=O)CNc2ccc(Cl)cc2)cc1 | KDR | enzyme activity, inhibitor | – | 10 µM | remaining activity | 29.6% |
| CC(C)(C)n1nnc([C@H](CCCNC(=N)CCl)NC(=O)c2ccccc2C(=O)O)n1 | PADI1 | enzyme activity, inhibitor | – | – | kinact/KI | 2700 M⁻¹ s⁻¹ |
| COc1ccc(NC(=O)c2c(Nc3ccccc3)sc(C(=O)NN=Cc3ccc(OC)c(O)c3)c2NC(C)=O)cc1 | KDR | enzyme activity, inhibitor | – | 1 µM | remaining activity | 63.2% |
| Nc1ncnc2occ(-c3ccc(NC(=O)Nc4cc(C(F)(F)F)ccc4F)cc3)c12 | Phosphatidylinositol 5-phosphate 4-kinase type-2 beta (PIP4K2B, Homo sapiens, UniProt P78356) | enzyme activity, inhibitor | – | 20 µM | remaining activity | 100% |
| N=C(CCl)NCCC[C@H](NC(=O)c1ccccc1)c1nn[nH]n1 | PADI1 | enzyme activity, inhibitor | – | – | kinact/KI | 110 M⁻¹ s⁻¹ |
| COc1ccc(NC(=O)c2c(Nc3ccccc3)sc(C(=O)NN=Cc3cc(OC)c(OC)c(OC)c3)c2NC(C)=O)cc1 | KDR | enzyme activity, inhibitor | – | 0.1 µM | remaining activity | 95.4% |
| CC(C)(C)n1nnc([C@H](CCCNC(=N)CF)NC(=O)c2ccc(-c3ccccc3)cc2)n1 | PADI1 | enzyme activity, inhibitor | – | – | kinact/KI | 14.4 M⁻¹ s⁻¹ |
| COc1ccc(NC(=O)c2c(Nc3ccccc3)sc(C#N)c2NC(=O)CNc2ccc(Br)cc2)cc1 | KDR | enzyme activity, inhibitor | – | 0.1 µM | remaining activity | 66.2% |
| CC1(C)NC(=O)c2[nH]c3c(Cl)c(Cl)ccc3c2C1C#N (stereo not shown) | CDK16 | thermal stability, DSF | – | 10 µM | ΔTm | 0.4 °C |
